Test results from publication PMC11145139 (RSC Advances, 2024).
≈ marks a conversion by molar mass, not a printed value. Residues, ends and D or L forms follow the SMILES beside them.

What was measured:
Format in all cases: cell-based
[1] = tested on: Escherichia coli MTCC 443; assay: Antibacterial activity, Mueller Hinton Broth microdilution MIC; conditions: for Potency relative to standard drug Ampicillin against E. coli: ratio of MIC values vs Ampicillin (MIC 100 μg mL^−1)
[2] = tested on: Aspergillus niger MTCC 282; assay: Antifungal activity, Muller Hinton Broth dilution MIC; conditions: for MIC (anti-fungicidal activity) A. n.: Aspergillus niger MTCC 282, Muller Hinton Broth dilution, Sabouraud's dextrose broth, 28 °C, aerobic, 48 hours, triplicate experiments
In short: (§1)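 Broth dilution in Mueller Hinton medium. Test compounds were screened in triplicate at 1000, 500, 250 and 200 μg mL−1; actives were diluted further and retested. Fungal growth was followed in Sabouraud's dextrose broth at 28 °C, aerobic, for 48 h. MIC was taken as the lowest concentration preventing visible growth. Nystatin served as reference standard. Stocks were kept at −70 °C in trypticase-soy broth with 20% glycerol and subcultured three times before use.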

[3] = tested on: Candida albicans MTCC 227; assay: as above; conditions: for MIC (anti-fungicidal activity) C. a.: Candida albicans MTCC 227, Muller Hinton Broth dilution, Sabouraud's dextrose broth, 28 °C, aerobic, 48 hours, triplicate experiments
In short: as §1

[4] = tested on: Staphylococcus aureus MTCC 96; assay: Antibacterial activity, Mueller Hinton Broth microdilution MIC; conditions: vs Ampicillin (MIC 250 μg mL^−1)
[5] = tested on: Pseudomonas aeruginosa MTCC 1688; assay: as above; conditions: ratio of MIC values vs Ampicillin (MIC 100 μg mL^−1)
[6] = tested on: Streptococcus pyogenes MTCC 442; assay: as above; conditions: ratio of MIC values vs standard drug (MIC 100 μg mL^−1)
[7] = vs Nystatin (active at 100 μg mL^−1)

| Compound | MIC ([1]; Escherichia coli, MTCC443, 48 h, read-out: MIC (anti-bacterial activity) E. c.) | MIC (anti-fungicidal activity) A. n. [2] | MIC (anti-fungicidal activity) C. a. [3] | Potency relative to control drug Ampicillin against Staphylococcus aureus [4] | Potency relative to standard drug Ampicillin against E. coli [1] | Potency relative to standard drug Ampicillin against P. aeruginosa [5] | Potency relative to standard drug Ampicillin against Streptococcus pyogenes [6] | Potency relative to Nystatin against Aspergillus niger [2, 7] | Potency relative to Nystatin against Candida albicans [3, 7] |
| --- | --- | --- | --- | --- | --- | --- | --- | --- | --- |
| CC1(C)S[C@@H]2[C@H](NC(=O)[C@H](N)c3ccccc3)C(=O)N2[C@H]1C(=O)O [Ampicillin, reference compound] | 100 µg/mL (≈ 286 µM) |  |  |  |  |  |  |  |  |
| N=C(N)NCCC[C@H](NC(=O)[C@H](Cc1c[nH]cn1)NC(=O)[C@@H]1CCCN1C(=O)[C@H](CS)NC(=O)CN)C(=O)N[C@@H](CS)C(=O)O [Compound 7a, H-Gly-Cys-Pro-His-Arg-Cys-OH] (H-GCPHRC-OH) |  | 65 µg/mL (≈ 96.8 µM) | 60 µg/mL (≈ 89.3 µM) |  |  |  |  |  |  |
| C[C@H](N)C(=O)N[C@@H](CS)C(=O)N1CCC[C@H]1C(=O)N[C@@H](Cc1c[nH]cn1)C(=O)N[C@@H](CCCNC(=N)N)C(=O)N[C@@H](CS)C(=O)O [Compound 7b, H-Ala-Cys-Pro-His-Arg-Cys-OH] (H-ACPHRC-OH) |  | 50 µg/mL (≈ 72.9 µM) | 55 µg/mL (≈ 80.2 µM) | almost twice potent | around 2 times | 2 times |  |  |  |
| CC(C)[C@H](N)C(=O)N[C@@H](CS)C(=O)N1CCC[C@H]1C(=O)N[C@@H](Cc1c[nH]cn1)C(=O)N[C@@H](CCCNC(=N)N)C(=O)N[C@@H](CS)C(=O)O [Compound 7c, H-Val-Cys-Pro-His-Arg-Cys-OH] (H-VCPHRC-OH) |  | 40 µg/mL (≈ 56 µM) | 35 µg/mL (≈ 49 µM) | almost twice potent | 2.5 times | 2 times | 2 times |  |  |
| CC(C)C[C@H](N)C(=O)N[C@@H](CS)C(=O)N1CCC[C@H]1C(=O)N[C@@H](Cc1c[nH]cn1)C(=O)N[C@@H](CCCNC(=N)N)C(=O)N[C@@H](CS)C(=O)O [Compound 7d, H-Leu-Cys-Pro-His-Arg-Cys-OH] (H-LCPHRC-OH) |  | 35 µg/mL (≈ 48.1 µM) | 20 µg/mL (≈ 27.5 µM) |  | 4 times | 2.5 times | five time more potent | almost three times more potent | five times more potent |
| N=C(N)NCCC[C@H](NC(=O)[C@H](Cc1c[nH]cn1)NC(=O)[C@@H]1CCCN1C(=O)[C@H](CS)NC(=O)[C@@H]1CCCN1)C(=O)N[C@@H](CS)C(=O)O [Compound 7e, H-Pro-Cys-Pro-His-Arg-Cys-OH] (H-PCPHRC-OH) |  | 55 µg/mL (≈ 77.3 µM) | 50 µg/mL (≈ 70.2 µM) | almost twice potent | around 2 times |  |  |  |  |
| N=C(N)NCCC[C@H](NC(=O)[C@H](Cc1c[nH]cn1)NC(=O)[C@@H]1CCCN1C(=O)[C@H](CS)NC(=O)[C@@H](N)Cc1ccc(O)cc1)C(=O)N[C@@H](CS)C(=O)O [Compound 7f, H-Tyr-Cys-Pro-His-Arg-Cys-OH] (H-YCPHRC-OH) |  | 50 µg/mL (≈ 64.3 µM) | 40 µg/mL (≈ 51.4 µM) | almost twice potent | around 2 times | 2 times |  |  |  |
| C[C@@H]1[C@H](O)[C@@H](C)/C=C/C=C/CC/C=C/C=C/C=C/C=C/C(O[C@H]2O[C@H](C)[C@@H](O)[C@H](N)[C@@H]2O)CC2O[C@](O)(CC(O)C(O)CCC(O)CC(O)CC(O)CC(=O)O[C@H]1C)CC(O)C2C(=O)O (some centres unmarked) [Nystatin, reference compound] |  | 100 µg/mL (≈ 108 µM) | 100 µg/mL (≈ 108 µM) |  |  |  |  |  |  |
